# Results from ChEMBL document CHEMBL1132587, “Synthesis and serotonergic activity of 3-[2-(pyrrolidin-1-yl)ethyl]indoles: potent agonists for the h5-HT1D receptor with high selectivity over the h5-HT1B receptor” (J Med Chem, 1999).
# Values joined by “and” are separate entries in the source; they are usually repeats but may differ in a detail not shown here. Identical values can stand only once.
# What was measured:
# [1] = target: T1, 5-hydroxytryptamine receptor 1D (Homo sapiens, UniProt P28221); assay: Stimulation of [35S]GTP-gamma-S, binding in CHO cells expressing the 5-hydroxytryptamine 1D receptor; type: functional, cell-based
# [2] = target: T1, 5-hydroxytryptamine receptor 1D; assay: Displacement of [3H]5-HT binding from the cloned human 5-hydroxytryptamine 1D receptor stably expressed in CHO cells; type: cell-based
# [3] = target: T2, 5-hydroxytryptamine receptor 1B (Homo sapiens, UniProt P28222); assay: Displacement of [3H]5-HT binding from the cloned human 5-hydroxytryptamine 1B receptor stably expressed in CHO cells; type: cell-based
# [4] = target: T3, 5-hydroxytryptamine receptor 1A (Homo sapiens, UniProt P08908); assay: Affinity of compound towards 5-hydroxytryptamine 1A receptor was evaluated using radioligand binding technique
# T3 sequence (P08908 whole entry): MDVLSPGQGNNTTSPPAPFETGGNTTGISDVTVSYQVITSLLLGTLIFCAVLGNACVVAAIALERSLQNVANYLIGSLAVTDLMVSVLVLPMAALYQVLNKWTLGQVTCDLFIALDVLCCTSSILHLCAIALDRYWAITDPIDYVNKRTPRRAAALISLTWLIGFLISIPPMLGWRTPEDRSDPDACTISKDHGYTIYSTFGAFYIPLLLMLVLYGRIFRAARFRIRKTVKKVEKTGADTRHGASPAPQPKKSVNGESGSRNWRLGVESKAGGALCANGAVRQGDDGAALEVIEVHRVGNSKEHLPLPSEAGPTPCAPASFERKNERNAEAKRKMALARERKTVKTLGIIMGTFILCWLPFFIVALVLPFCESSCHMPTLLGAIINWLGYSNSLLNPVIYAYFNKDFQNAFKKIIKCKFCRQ
# Rattus norvegicus [5] = assay: Hepatic portal vein plasma concentration after oral administration; type: functional, organism-based
# In short: (§1)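 Fasted (≥12 h) rats, ~300 g, given 3 mg/kg orally in aqueous formulation (5 mL/kg); four rats per time point, isoflurane anaesthesia, hepatic portal vein blood at 0.5 or 2 h; plasma extracted (liquid-liquid or solid-phase) and analysed by reversed-phase HPLC with UV or fluorescence detection.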
# [6] = target: 5-hydroxytryptamine receptor 2A (Rattus norvegicus) (UniProt P14842); assay: Affinity of compound towards rat 5-hydroxytryptamine 2A receptor was evaluated using radioligand binding technique
# [7] = target: T2, 5-hydroxytryptamine receptor 1B; assay: Affinity of compound towards 5-hydroxytryptamine 1B receptor was evaluated using radioligand binding technique
# [8] = target: T1, 5-hydroxytryptamine receptor 1D; assay: Affinity of compound towards 5-hydroxytryptamine 1D receptor was evaluated using radioligand binding technique
# Rattus norvegicus [9] = assay: Hepatic portal vein plasma concentration after administration; type: functional, organism-based; in short: as §1
# 5-hydroxytryptamine receptor 2A (Rattus norvegicus), sequence (P14842 whole entry, looked up): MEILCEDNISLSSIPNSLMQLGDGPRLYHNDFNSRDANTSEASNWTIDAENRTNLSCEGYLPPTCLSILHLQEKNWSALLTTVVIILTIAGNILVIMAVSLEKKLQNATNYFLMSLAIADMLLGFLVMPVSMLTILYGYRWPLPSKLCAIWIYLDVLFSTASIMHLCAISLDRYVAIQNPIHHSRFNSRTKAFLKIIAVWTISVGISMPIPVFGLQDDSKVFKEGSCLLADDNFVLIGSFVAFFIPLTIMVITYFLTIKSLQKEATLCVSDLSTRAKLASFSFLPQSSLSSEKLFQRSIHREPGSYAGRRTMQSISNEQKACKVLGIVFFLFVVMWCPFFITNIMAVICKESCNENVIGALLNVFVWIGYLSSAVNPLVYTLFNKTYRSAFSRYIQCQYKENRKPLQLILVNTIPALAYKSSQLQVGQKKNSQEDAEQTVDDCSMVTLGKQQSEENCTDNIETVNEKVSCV
# T1 sequence (P28221 whole entry): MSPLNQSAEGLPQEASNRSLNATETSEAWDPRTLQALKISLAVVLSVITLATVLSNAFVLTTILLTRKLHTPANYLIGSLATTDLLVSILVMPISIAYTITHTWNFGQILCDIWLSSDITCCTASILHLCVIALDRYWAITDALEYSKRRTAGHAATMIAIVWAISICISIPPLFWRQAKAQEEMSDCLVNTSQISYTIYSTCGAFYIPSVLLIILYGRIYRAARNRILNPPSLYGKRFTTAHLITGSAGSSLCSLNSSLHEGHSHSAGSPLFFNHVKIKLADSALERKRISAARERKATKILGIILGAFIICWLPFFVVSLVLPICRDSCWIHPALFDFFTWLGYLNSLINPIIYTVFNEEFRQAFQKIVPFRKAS
# T2 sequence (P28222 whole entry): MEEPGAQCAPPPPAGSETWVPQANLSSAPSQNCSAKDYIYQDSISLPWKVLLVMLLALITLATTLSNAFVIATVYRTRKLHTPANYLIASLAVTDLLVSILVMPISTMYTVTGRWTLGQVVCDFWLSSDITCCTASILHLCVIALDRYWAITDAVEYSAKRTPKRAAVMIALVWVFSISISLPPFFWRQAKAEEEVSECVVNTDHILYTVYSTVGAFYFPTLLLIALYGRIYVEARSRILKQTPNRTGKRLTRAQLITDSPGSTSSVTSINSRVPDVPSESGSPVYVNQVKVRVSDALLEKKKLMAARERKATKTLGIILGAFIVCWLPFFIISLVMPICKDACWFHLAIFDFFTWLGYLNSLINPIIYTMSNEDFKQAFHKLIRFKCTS
SMILES,EC50 [1],IC50 [2],IC50 [3],also measured
c1cc(CNC[C@@H]2CCN(CCc3c[nH]c4ccc(-n5cnnc5)cc34)C2)co1,1.3 nM,0.45 nM,12 nM,
c1ccc(NC[C@@H]2CCN(CCc3c[nH]c4ccc(-n5cnnc5)cc34)C2)cc1,,9.1 nM,87 nM,
C=CCNC[C@@H]1CCN(CCc2c[nH]c3ccc(-n4cnnc4)cc23)C1,,17 nM,325 nM,
c1ccc(CCNC[C@@H]2CCN(CCc3c[nH]c4ccc(-n5cnnc5)cc34)C2)cc1,6.2 nM,2.6 nM,125 nM,
c1ccc(CNC[C@@H]2CCN(CCc3c[nH]c4ccc(-n5cnnc5)cc34)C2)cc1,0.8 nM,,,IC50 [4]: 5.4 nM; Plasma concentration (Rattus norvegicus [5]): < 5 ng/mL
C[C@@H](c1ccccc1)N(C)C[C@@H]1CCN(CCc2c[nH]c3ccc(Cn4cncn4)cc23)C1,4.5 nM,0.7 nM,87 nM,
c1cc2[nH]cc(CCN3CCC3)c2cc1-n1cnnc1,,1.1 nM,4.4 nM,
CC(=O)Nc1ccc(CNC[C@@H]2CCN(CCc3c[nH]c4ccc(-n5cnnc5)cc34)C2)cc1,10 nM,12 nM,165 nM,
O[C@@H]1CCN(CCc2c[nH]c3ccc(-n4cnnc4)cc23)C1,7.8 nM,9 nM,93 nM,
CN(Cc1ccccc1)C[C@@H]1CCN(CCc2c[nH]c3ccc(Cn4cncn4)cc23)C1,11 nM,7.7 nM,575 nM,Plasma concentration (Rattus norvegicus [5]): 39 ng/mL and 114 ng/mL
CN(Cc1ccccc1)C[C@@H]1CCN(CCCc2c[nH]c3ccc(-n4cnnc4)cc23)C1,,4.2 nM,59 nM,
C[C@@H](NC[C@@H]1CCN(CCc2c[nH]c3ccc(-n4cnnc4)cc23)C1)c1ccccc1,2.1 nM,0.72 nM,74 nM,
c1ccc(COC[C@@H]2CCN(CCCc3c[nH]c4ccc(-n5cnnc5)cc34)C2)cc1,,2.1 nM,33 nM,
c1ccc(CNC[C@@H]2CCN(CCc3c[nH]c4ccc(Cn5cncn5)cc34)C2)cc1,4.9 nM,3.2 nM,260 nM,Plasma concentration (Rattus norvegicus [5]): < 25 ng/mL and 55 ng/mL
CN(Cc1ccccc1)C[C@@H]1CCN(CCc2c[nH]c3ccc(-n4cnnc4)cc23)C1,1.5 nM,,32 nM,
c1cc2[nH]cc(CCN3CCCC3)c2cc1-n1cnnc1,2.3 nM,3.1 nM,28 nM,
CNS(=O)(=O)Cc1ccc2[nH]cc(CCN3CC[C@@H](CNCc4ccccc4)C3)c2c1,3.5 nM,1.1 nM,62 nM,IC50 [6]: 5800 nM; IC50 [7]: 62 nM; IC50 [4]: 41 nM; IC50 [8]: 1.1 nM
c1ccc(COC[C@@H]2CCN(CCc3c[nH]c4ccc(-n5cnnc5)cc34)C2)cc1,,,85 nM,
CN(Cc1ccccc1)[C@@H]1CCN(CCc2c[nH]c3ccc(-n4cnnc4)cc23)C1,,37 nM,,

SMILES,EC50 [1],IC50 [2],IC50 [3],also measured
C[C@H](NC[C@@H]1CCN(CCc2c[nH]c3ccc(-n4cnnc4)cc23)C1)c1ccccc1,0.63 nM,0.45 nM,41 nM,
c1ccc(CO[C@H]2CCN(CCc3c[nH]c4ccc(-n5cnnc5)cc34)C2)cc1,31 nM,20 nM,275 nM,
O=C1N[C@@H](Cc2ccc3[nH]cc(CCN4CC[C@@H](CNCc5ccccc5)C4)c3c2)CO1,1.7 nM,0.35 nM,49 nM,IC50 [6]: 3000 nM; IC50 [7]: 49 nM; IC50 [4]: 17 nM; Plasma concentration (Rattus norvegicus [9]): < 2 ng/mL and 4 ng/mL; IC50 [8]: 0.35 nM
CN(Cc1ccccc1)C[C@@H]1CCCN1CCc1c[nH]c2ccc(-n3cnnc3)cc12,3 nM,0.8 nM,15 nM,
CC(=O)N(Cc1ccccc1)C[C@@H]1CCN(CCc2c[nH]c3ccc(-n4cnnc4)cc23)C1,,1.1 nM,11 nM,
c1ccc(COC[C@@H]2CCCN2CCc2c[nH]c3ccc(-n4cnnc4)cc23)cc1,,0.81 nM,2.7 nM,
C[C@H](NC[C@@H]1CCN(CCc2c[nH]c3ccc(C[C@H]4COC(=O)N4)cc23)C1)c1ccccc1,0.5 nM,0.3 nM,49 nM,IC50 [6]: 2200 nM; IC50 [7]: 50 nM; IC50 [4]: 8.7 nM; IC50 [8]: 0.3 nM
c1cncc(CNC[C@@H]2CCN(CCc3c[nH]c4ccc(-n5cnnc5)cc34)C2)c1,,3.8 nM,62 nM,
CC(C)(NC[C@@H]1CCN(CCc2c[nH]c3ccc(-n4cnnc4)cc23)C1)c1ccccc1,0.3 nM,1 nM,39 nM,
c1ccc(CNC[C@@H]2CCN(CCc3c[nH]c4ccc(-n5cnnc5)cc34)C2)nc1,,3.6 nM,48 nM,
CN(C)CCc1c[nH]c2ccc(-n3cnnc3)cc12,0.4 nM,,1.3 nM,
C[C@H](NC[C@@H]1CCN(CCc2c[nH]c3ccc(Cn4cncn4)cc23)C1)c1ccccc1,3 nM,2.5 nM,305 nM,
c1coc(CNC[C@@H]2CCN(CCc3c[nH]c4ccc(-n5cnnc5)cc34)C2)c1,2.8 nM,1.5 nM,20 nM,
CN(Cc1ccccc1)C[C@@H]1CCN(CCc2c[nH]c3ccc(C[C@H]4COC(=O)N4C)cc23)C1,3.2 nM,1.7 nM,69 nM,
c1cc(CNC[C@@H]2CCN(CCc3c[nH]c4ccc(-n5cnnc5)cc34)C2)ccn1,9.5 nM,8.5 nM,110 nM,
c1ccc(CNC[C@H]2CCN(CCc3c[nH]c4ccc(-n5cnnc5)cc34)C2)cc1,,,47 nM,
c1ccc(COC[C@H]2CCCN2CCc2c[nH]c3ccc(-n4cnnc4)cc23)cc1,,95 nM,575 nM,
OC[C@@H]1CCN(CCc2c[nH]c3ccc(-n4cnnc4)cc23)C1,,26 nM,93 nM,
